Results reported in the RNAGym collection of RNA variant scans (doi:10.1126/science.aae0568).
Variants at the floor of the assay were thinned out.

B1: tRNA (parent)
chain: GUUCCGUUGGCGUAAUGGUAACGCGUCUCCCUCCUAAGGAGAAGACUGCGGGUUCGAGUCCCGUACGGAACG

Variants of: B1
Experiment: yeast fitness relative to wild type (ratio to wild type); higher = fitter; tRNA-Arg(CCU), competitive growth, 37 C, YPD
Outline: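 Start and end populations of a pooled competition were compared by 100-nucleotide paired-end sequencing of gene amplicons. The Saccharomyces cerevisiae strains carried tRNA-Arg(CCU) gene variants at the native genomic locus, synthesised with a 3% per-site mutation rate at 69 sites, and competed in YPD at 37°C for 24 hours in six parallel replicates. Darwinian fitness relative to wild type was based on the change in genotype frequencies. Genotypes required ≥ 100 starting reads, and estimates < 0.5 were set to 0.5.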
C5G G58C showed a yeast fitness of 0.859. For C5G G12C A20U C24G C33A C46A C55A, the yeast fitness was ≤ 0.5. In the case of C5G G23A G25C, the yeast fitness is reported as ≤ 0.5. Variant C5G U32C has a yeast fitness of 0.946. For C5G U35G C49A, the yeast fitness was ≤ 0.5. In the case of C5G G38C G68A, the yeast fitness is reported as ≤ 0.5. In the case of C5G U8A C29A U35C, the yeast fitness is reported as ≤ 0.5. With C5G U13G C29U G50C U59A the yeast fitness was ≤ 0.5. With C5G U8C A15G G18C the yeast fitness was ≤ 0.5. With C5G G25A A45C the yeast fitness was 0.705. With C5G G12C the yeast fitness was 0.816. For C5G U7C A14U C24U C46G C62U C66U, the yeast fitness was ≤ 0.5. In the case of C5G U47C A65C, the yeast fitness is reported as 0.558. In the case of C5G U28G G38C C62G, the yeast fitness is reported as ≤ 0.5. In the case of C5G U8C C11G C31G, the yeast fitness is reported as ≤ 0.5. Work on C5G G51C C61G yielded a yeast fitness of 0.607. In the case of C5G U13C C31A A43G G50C, the yeast fitness is reported as ≤ 0.5. For C5G U13A A20G U35A A40G, the yeast fitness was ≤ 0.5. For C5G G25A C34A C49G G50A, the yeast fitness was ≤ 0.5. Work on C5G G23A G44C G67U yielded a yeast fitness of 0.589. In the case of C5G U28A A57C C66G, the yeast fitness is reported as ≤ 0.5. For C5G G25A C34G A42U G50C U54C A70C, the yeast fitness was ≤ 0.5. In the case of C5G G44C C62U C66U A69C, the yeast fitness is reported as 0.515. C5G U19C G25A showed a yeast fitness of 0.716. In the case of C5G G18C C61U A65C, the yeast fitness is reported as ≤ 0.5. C5U showed a yeast fitness of 0.987. In the case of C5G U13A C31G G50A A65C, the yeast fitness is reported as 0.58. With C5G U13A C31G G50A A65G the yeast fitness was ≤ 0.5. In the case of C5G G10C U47A A70G, the yeast fitness is reported as ≤ 0.5. C5G G48A G68C gave a yeast fitness of 0.653. C5G U59C showed a yeast fitness of 0.852. For C5G U59G, the yeast fitness was 0.62. In the case of C5G U16A A21C A37C G68A, the yeast fitness is reported as ≤ 0.5. With C5G G18A G48C G67A the yeast fitness was ≤ 0.5. For C5G U7G A15G, the yeast fitness was ≤ 0.5. C5G U35C gave a yeast fitness of 0.71. C5G U47A G68C showed a yeast fitness of 0.565. C5G U26C U32A gave a yeast fitness of 0.604. C5G U13C C46U gave a yeast fitness of 0.547. Work on C5G U28G yielded a yeast fitness of 0.699. Work on C5G G17A C22U C46U C66U A70C yielded a yeast fitness of 0.62. With C5G U7A C27A C29A the yeast fitness was ≤ 0.5. C5G G25A C61U showed a yeast fitness of 0.716. In the case of C5G U28C A70G, the yeast fitness is reported as 0.641. In the case of C5G U19G C22U U32C A65C, the yeast fitness is reported as ≤ 0.5. In the case of C5G G52A, the yeast fitness is reported as 0.806. Work on C5G U32C G58C yielded a yeast fitness of 0.665. For C5G U35G C49A G56A, the yeast fitness was ≤ 0.5. Work on C5G U26C A65U yielded a yeast fitness of 0.67. With C5G U8G C11G C49U C61G the yeast fitness was ≤ 0.5. For C5G G23C C33U A43C, the yeast fitness was ≤ 0.5. In the case of C5G G12A U47C C62A, the yeast fitness is reported as ≤ 0.5. In the case of C5G G17C C49U C61A, the yeast fitness is reported as ≤ 0.5. In the case of C5G U7C U26G C60G, the yeast fitness is reported as ≤ 0.5. C5G G23A A45U G52C showed a yeast fitness of 0.626. In the case of C5G U8C G48C, the yeast fitness is reported as ≤ 0.5. In the case of C5G U7G C61U, the yeast fitness is reported as 0.649. Variant C5G G41C C49U has a yeast fitness of 0.543. With C5G G50A A69U the yeast fitness was 0.742. Variant C5G G50A A69C has a yeast fitness of 0.571. C5G G44C G67U gave a yeast fitness of 1.02. For C5G G12A A14G C30G A45G G52A, the yeast fitness was ≤ 0.5. For C5G G17A G38A A40G A69U, the yeast fitness was ≤ 0.5. With C5G G51U C55G A65C the yeast fitness was ≤ 0.5. With C5G U7C C49U the yeast fitness was 0.524. C5G U47G gave a yeast fitness of 0.611. Work on C5G U47C yielded a yeast fitness of 0.745. With C5G U8C C60A G63A the yeast fitness was ≤ 0.5. With C5G U26C G44A the yeast fitness was 0.529. With C5G U7C C11G A43G A65U the yeast fitness was ≤ 0.5. For C5G G38C U47G C62U, the yeast fitness was ≤ 0.5. In the case of C5G U19C G67C, the yeast fitness is reported as 0.682. For C5G G48C C49U U54G C66A, the yeast fitness was 0.682. In the case of C5G G17C C62U A65C, the yeast fitness is reported as 0.52. C5G G67C gave a yeast fitness of 0.99. Work on C5G G67A yielded a yeast fitness of 0.86. In the case of C5G U13G C29U A40G, the yeast fitness is reported as ≤ 0.5. For C5G U13G A36U U64G, the yeast fitness was ≤ 0.5. For C5G U7A A15C U28A, the yeast fitness was ≤ 0.5. For C5G U8A U28C G51A A69C, the yeast fitness was ≤ 0.5. For C5G G38A U59C, the yeast fitness was ≤ 0.5. Work on C5G G25A C46U G50C yielded a yeast fitness of 0.593. In the case of C5G G17C G25A G51A, the yeast fitness is reported as ≤ 0.5. For C5G G18C C62A, the yeast fitness was ≤ 0.5. With C5G G12A A36U A42U U59C the yeast fitness was ≤ 0.5. C5G U35C A69C showed a yeast fitness of 0.551. In the case of C5G U13G C27U G41A, the yeast fitness is reported as 0.541. With C5G U16A A57U the yeast fitness was ≤ 0.5. In the case of C5G U26C, the yeast fitness is reported as 0.803. C5G U26A showed a yeast fitness of 0.815. Work on C5G U26G yielded a yeast fitness of 0.625. In the case of C5G G38C A69U, the yeast fitness is reported as ≤ 0.5. C5G U53G A65U showed a yeast fitness of 0.612. Work on C5G G12A C46U yielded a yeast fitness of 0.572. For C5G U26C G44A A70U, the yeast fitness was 0.546. C5G U35C G48C showed a yeast fitness of 0.571. In the case of C5G U13A C22G C27U C29G A40U U54C C61G, the yeast fitness is reported as ≤ 0.5. With C5G G18A A20U C55G the yeast fitness was ≤ 0.5. C5G U32A C62U showed a yeast fitness of 0.532. In the case of C5G U32A C62G, the yeast fitness is reported as ≤ 0.5. In the case of C5G U26C G44A A69U, the yeast fitness is reported as ≤ 0.5. With C5G G48A C49U A57G the yeast fitness was 0.624. Work on C5G G41C G67C yielded a yeast fitness of 0.631. In the case of C5G U8A G52C U53A, the yeast fitness is reported as ≤ 0.5. For C5G G41A, the yeast fitness was 0.698. With C5G G41C the yeast fitness was 0.736. For C5G G23A A69C, the yeast fitness was ≤ 0.5. In the case of C5G G25C C29G A65U, the yeast fitness is reported as ≤ 0.5. With C5G G48A G56C A65G the yeast fitness was ≤ 0.5. With C5G U13C A21C G63C A69C the yeast fitness was ≤ 0.5. C5G G17C C60U showed a yeast fitness of 0.686. Work on C5G U19A C24G C34A C55U yielded a yeast fitness of 0.601. In the case of C5G U8C A14C C29A C31G U54A, the yeast fitness is reported as ≤ 0.5. With C5G U26C C34G C55A A69U the yeast fitness was ≤ 0.5. Work on C5G G50A C55G A65C yielded a yeast fitness of 0.551. With C5G U13C A21C G67A the yeast fitness was ≤ 0.5. C5G U54C G56A gave a yeast fitness of 0.729. For C5G U8A G39A, the yeast fitness was ≤ 0.5. With C5G G39A A43U the yeast fitness was 0.575. In the case of C5G G17A A20C C49G G51A, the yeast fitness is reported as ≤ 0.5. For C5G U13C C22G C29G A45C, the yeast fitness was ≤ 0.5. Variant C5G U13C A20C U32G C46U has a yeast fitness of 0.703. Variant C5G U47A C55A has a yeast fitness of 0.637. For C5G U13G A20U A37G G52C G68A, the yeast fitness was ≤ 0.5. Work on C5G U47C C61G yielded a yeast fitness of 0.519. With C5G U26A A36C A42G the yeast fitness was ≤ 0.5. C5G U7A A20C showed a yeast fitness of 0.694. In the case of C5G G56A C62G, the yeast fitness is reported as 0.543. With C5G U47A C62G G63A the yeast fitness was ≤ 0.5. Variant C5G U59G A65G has a yeast fitness of 0.614. For C5G U8C A36G A40C, the yeast fitness was 0.55. In the case of C5G U16C C33U C66A, the yeast fitness is reported as ≤ 0.5. C5G G23A showed a yeast fitness of 0.668. C5G G23A C34A showed a yeast fitness of 0.723. For C5G G18A G25A C61A, the yeast fitness was ≤ 0.5. For C5G U19C U35A A43C A65C, the yeast fitness was ≤ 0.5. In the case of C5G U7C A45U C55G, the yeast fitness is reported as ≤ 0.5. For C5G U19G C31U U32A A45U A70U, the yeast fitness was ≤ 0.5. With C5G U8C G10C G52A the yeast fitness was ≤ 0.5. Variant C5G U7A C22U C30A C49G C55U has a yeast fitness of 0.552. C5G G56C gave a yeast fitness of 0.662. In the case of C5G U8C U47A G68C, the yeast fitness is reported as ≤ 0.5. C5G U13C A70C gave a yeast fitness of 0.579. In the case of C5G U13C C22G C29G A45C G68C A69G, the yeast fitness is reported as ≤ 0.5. For C5G G18A A57G A65C, the yeast fitness was ≤ 0.5. Variant C5G G25A U59G has a yeast fitness of 0.631. With C5G G56A U59G the yeast fitness was ≤ 0.5. With C5G U13A C31G G50A G67A A69G the yeast fitness was ≤ 0.5. With C5G G48A C49G the yeast fitness was 0.658. With C5G U47C C61A G68U the yeast fitness was ≤ 0.5. For C5G G17C C46U G68A, the yeast fitness was ≤ 0.5. For C5G U28G G38C C62G C66U, the yeast fitness was ≤ 0.5. With C5G G17C A20C A21U C27U C33G G67A the yeast fitness was 0.595. In the case of C5G U59A A65G, the yeast fitness is reported as 0.667. With C5G G17C A20C A21U C27U C33G the yeast fitness was ≤ 0.5. C5G U26C A36C showed a yeast fitness of 0.547. For C5G U13A C22G C29G A40U C62U, the yeast fitness was ≤ 0.5. In the case of C5G U8A A36U A42G G50A A57G, the yeast fitness is reported as ≤ 0.5. In the case of C5G U8C C55G, the yeast fitness is reported as ≤ 0.5. C5G U7C gave a yeast fitness of 0.787. With C5G U13A A20G U35A A40G G63U the yeast fitness was ≤ 0.5. For C5G G12A A36U A42U U59C A65C, the yeast fitness was ≤ 0.5. In the case of C5G U19A A20U G51C, the yeast fitness is reported as ≤ 0.5. In the case of C5G U64C, the yeast fitness is reported as 0.978. C5G U7C A14C G51C gave a yeast fitness of 0.697. For C5G U13G A20U A37G A69U, the yeast fitness was ≤ 0.5. C5G G25C U47C gave a yeast fitness of 0.545.
